Measurements reported in ChEMBL document CHEMBL3997796 (J Med Chem, 2017).
Active and inactive are the calls of the source. No cut-off for these calls is given here.

What was measured:
[1] = Stability in mouse 4T1 cells assessed as parent compound remaining at 10 uM after 40 hrs by LC-MS/MS method; format: ADME, cell-based; conditions: read-out: Stability
Outline: (§1)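 4T1 cells (1 × 10^4/well) attached overnight, then 10 μM compound in DMEM with 1% charcoal-stripped FBS (0.1% DMSO final); quadruplicate samples at 0, 16, 40 h, centrifuged, diethyl ether extracted twice, LC-MS/MS peak areas normalized to 0 h.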

[2] = biological target: T1, Glycerophosphocholine cholinephosphodiesterase ENPP6 (Homo sapiens) (UniProt Q6UWR7); assay: Inhibition of ENPP6 (unknown origin) using pNPPC as substrate measured every 2 mins for 1 hr by […]
T1 sequence (whole entry): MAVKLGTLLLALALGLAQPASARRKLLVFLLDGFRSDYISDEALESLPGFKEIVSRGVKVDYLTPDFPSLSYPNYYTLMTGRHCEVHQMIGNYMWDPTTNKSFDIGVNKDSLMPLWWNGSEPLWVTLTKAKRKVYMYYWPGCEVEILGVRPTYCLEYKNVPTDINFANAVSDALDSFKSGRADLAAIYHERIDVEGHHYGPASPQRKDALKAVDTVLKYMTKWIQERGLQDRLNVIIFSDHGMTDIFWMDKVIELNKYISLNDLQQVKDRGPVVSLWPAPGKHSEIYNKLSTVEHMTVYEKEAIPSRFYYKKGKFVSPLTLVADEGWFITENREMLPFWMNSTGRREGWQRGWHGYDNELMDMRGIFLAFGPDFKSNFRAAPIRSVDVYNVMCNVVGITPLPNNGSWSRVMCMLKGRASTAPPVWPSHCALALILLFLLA
Outline: (§2)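 10 nM ENPP6 or ENPP7, 10 μM pNPPC, compound 0–10 μM, triplicate; ENPP6 buffer 100 mM Tris, 500 mM NaCl, 0.05% Triton pH 9.0; ENPP7 buffer 50 mM Tris, 150 mM NaCl, 10 mM taurocholate pH 8.5; 405 nm absorbance every 2 min for 1 h.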

[3] = Stability in mouse 4T1 cells assessed as parent compound remaining at 10 uM after 16 hrs by LC-MS/MS method; format: ADME, cell-based; conditions: read-out: Stability; outline: as §1
[4] = biological target: T2, Ectonucleotide pyrophosphatase/phosphodiesterase family member 7 (Homo sapiens) (UniProt Q6UWV6); assay: Inhibition of ENPP7 (unknown origin) using pNPPC as substrate measured every 2 mins for 1 hr by […]; outline: as §2
T2 sequence (whole entry): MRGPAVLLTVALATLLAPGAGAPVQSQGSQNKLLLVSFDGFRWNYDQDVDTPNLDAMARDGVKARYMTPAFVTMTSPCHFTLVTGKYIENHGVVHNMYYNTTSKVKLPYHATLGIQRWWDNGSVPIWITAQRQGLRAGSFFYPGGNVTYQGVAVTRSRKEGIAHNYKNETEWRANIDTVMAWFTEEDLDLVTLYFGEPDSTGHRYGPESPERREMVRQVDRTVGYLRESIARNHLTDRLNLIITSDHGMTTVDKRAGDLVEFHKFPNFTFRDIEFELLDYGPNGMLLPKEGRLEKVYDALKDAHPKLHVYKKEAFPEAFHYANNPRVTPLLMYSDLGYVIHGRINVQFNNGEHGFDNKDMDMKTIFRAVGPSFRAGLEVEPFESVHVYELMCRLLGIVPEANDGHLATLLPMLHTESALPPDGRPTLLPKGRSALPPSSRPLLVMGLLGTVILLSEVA

Autotaxin [5] = biological target: T3, Autotaxin (Homo sapiens, UniProt Q13822); assay: Competitive inhibition of recombinant human C-terminal FLAg-tagged ATX expressed in baculovirus infected sf9 cells using varying levels of FRET based FS-3 substrate at 0.5 to 2 times IC50 measured every 2 mins for 1 hr by Michaelis-Menten plot analysis
Autotaxin [6] = biological target: T3, Autotaxin; assay: Inhibition of recombinant human C-terminal FLAg-tagged ATX nucleotide pyrophosphate phosphatase activity expressed in baculovirus infected sf9 cells using pNP-TMP as substrate measured every 2 mins for 1 hr by fluorescence assay
Autotaxin [7] = biological target: T3, Autotaxin; assay: Inhibition of ATX (unknown origin)
[8] = biological target: Lysophosphatidic acid receptor 2 (Homo sapiens) (UniProt Q9HBW0); assay: Antagonist activity at LPA2 receptor (unknown origin) expressed in MEF cells assessed as inhibition of LPA-induced intracellular calcium level up to 100 uM measured every 3.42 secs for 70 secs by Fura-2-AM dye based fluorescence assay; format: functional, cell-based
Chain of Lysophosphatidic acid receptor 2 (Homo sapiens) (Q9HBW0 whole entry): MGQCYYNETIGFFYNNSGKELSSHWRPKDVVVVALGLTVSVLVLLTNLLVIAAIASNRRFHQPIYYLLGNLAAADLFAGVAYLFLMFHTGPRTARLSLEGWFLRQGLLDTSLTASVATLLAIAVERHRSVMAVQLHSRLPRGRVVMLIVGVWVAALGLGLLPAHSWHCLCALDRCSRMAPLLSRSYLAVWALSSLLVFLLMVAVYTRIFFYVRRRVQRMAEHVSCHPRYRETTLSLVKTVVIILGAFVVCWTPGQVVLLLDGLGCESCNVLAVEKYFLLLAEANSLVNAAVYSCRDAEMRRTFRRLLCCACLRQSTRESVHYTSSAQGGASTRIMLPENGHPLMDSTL

Autotaxin [9] = biological target: T3, Autotaxin; assay: Inhibition of ATX (unknown origin) expressed in human A2058 cells assessed as inhibition of LPC-induced cell invasion after 20 hrs by calcein-AM dye based matrigel-mediated Boyden chamber assay
[10] = biological target: T4, Lysophosphatidic acid receptor 3 (Homo sapiens) (UniProt Q9UBY5); assay: Antagonist activity at LPA3 receptor (unknown origin) expressed in rat RH7777 cells assessed as inhibition of LPA-induced intracellular calcium level up to 100 uM measured every 3.42 secs for 70 secs by Fura-2-AM dye based fluorescence assay; format: functional, cell-based
T4 sequence (whole entry): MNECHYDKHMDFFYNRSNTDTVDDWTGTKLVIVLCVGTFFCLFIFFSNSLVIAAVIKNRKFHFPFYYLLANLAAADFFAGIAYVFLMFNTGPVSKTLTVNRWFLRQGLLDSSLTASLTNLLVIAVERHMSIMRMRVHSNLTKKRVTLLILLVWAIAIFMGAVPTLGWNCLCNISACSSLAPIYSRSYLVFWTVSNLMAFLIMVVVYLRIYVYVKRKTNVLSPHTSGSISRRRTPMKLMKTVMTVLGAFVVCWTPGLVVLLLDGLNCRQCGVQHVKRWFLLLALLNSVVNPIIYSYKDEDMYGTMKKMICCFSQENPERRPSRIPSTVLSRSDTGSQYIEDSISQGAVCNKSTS

B16-F10 = assay: Antitumor activity against mouse B16F10 cells implanted in C57BL/6 mouse assessed as reduction in metastatic tumor nodules on lungs at 1 mg/kg, ip administered daily up to 10 days measured on day 21; format: functional, organism-based
Outline: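 C57BL/6 mice, 8–12 weeks, given 1 × 10^5 B16F10 cells by tail vein; 1 mg/kg i.p. daily from day 0 (before inoculation) to day 10, vehicle PBS with 1% DMSO and 50 μM charcoal-stripped mouse serum albumin; sacrifice day 21, lung nodules counted; one-way ANOVA with Bonferroni.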

4T1 = assay: Growth inhibition of mouse 4T1 cells at 10 uM after 48 hrs by CellTiter blue assay; format: cell-based; conditions: 4t1, 48 h
[11] = biological target: T5, Lysophosphatidic acid receptor 1 (Homo sapiens, UniProt Q92633); assay: Antagonist activity at LPA1 receptor (unknown origin) expressed in rat RH7777 cells assessed as inhibition of LPA-induced intracellular calcium level measured every 3.42 secs for 70 secs by Fura-2-AM dye based fluorescence assay; format: functional, cell-based
T5 sequence (Q92633 whole entry): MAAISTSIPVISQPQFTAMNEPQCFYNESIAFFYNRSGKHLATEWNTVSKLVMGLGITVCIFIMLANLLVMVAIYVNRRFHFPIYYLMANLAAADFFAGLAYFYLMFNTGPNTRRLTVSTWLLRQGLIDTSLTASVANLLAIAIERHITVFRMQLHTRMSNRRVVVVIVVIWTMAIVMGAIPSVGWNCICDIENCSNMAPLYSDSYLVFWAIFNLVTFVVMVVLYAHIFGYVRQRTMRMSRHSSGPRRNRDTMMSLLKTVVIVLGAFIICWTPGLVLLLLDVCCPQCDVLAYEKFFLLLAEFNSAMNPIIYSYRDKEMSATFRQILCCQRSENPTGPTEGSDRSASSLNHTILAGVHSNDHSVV

[12] = biological target: Lysophosphatidic acid receptor 4 (Homo sapiens) (UniProt Q99677); assay: Antagonist activity at LPA4 receptor (unknown origin) expressed in CHO cells assessed as inhibition of LPA-induced intracellular calcium level up to 100 uM measured every 3.42 secs for 70 secs by Fura-2-AM dye based fluorescence assay; format: functional, cell-based
Chain of Lysophosphatidic acid receptor 4 (Homo sapiens) (Q99677 whole entry): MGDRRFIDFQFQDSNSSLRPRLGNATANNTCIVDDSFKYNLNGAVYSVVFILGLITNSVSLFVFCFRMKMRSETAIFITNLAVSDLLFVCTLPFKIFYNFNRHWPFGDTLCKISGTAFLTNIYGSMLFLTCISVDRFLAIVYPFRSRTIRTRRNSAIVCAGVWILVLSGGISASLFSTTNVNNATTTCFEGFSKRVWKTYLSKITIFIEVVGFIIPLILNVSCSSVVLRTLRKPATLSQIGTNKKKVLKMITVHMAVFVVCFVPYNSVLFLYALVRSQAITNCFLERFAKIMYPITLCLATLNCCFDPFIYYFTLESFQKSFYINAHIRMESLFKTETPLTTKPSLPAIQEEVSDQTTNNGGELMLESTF

[13] = biological target: Lysophosphatidic acid receptor 5 (Homo sapiens) (UniProt Q9H1C0); assay: Antagonist activity at FLAG-tagged LPA5 receptor (unknown origin) expressed in rat B103 cells assessed as inhibition of LPA-induced intracellular calcium level up to 100 uM measured every 3.42 secs for 70 secs by Fura-2-AM dye based fluorescence assay; format: functional, cell-based
Chain of Lysophosphatidic acid receptor 5 (Homo sapiens) (Q9H1C0 whole entry): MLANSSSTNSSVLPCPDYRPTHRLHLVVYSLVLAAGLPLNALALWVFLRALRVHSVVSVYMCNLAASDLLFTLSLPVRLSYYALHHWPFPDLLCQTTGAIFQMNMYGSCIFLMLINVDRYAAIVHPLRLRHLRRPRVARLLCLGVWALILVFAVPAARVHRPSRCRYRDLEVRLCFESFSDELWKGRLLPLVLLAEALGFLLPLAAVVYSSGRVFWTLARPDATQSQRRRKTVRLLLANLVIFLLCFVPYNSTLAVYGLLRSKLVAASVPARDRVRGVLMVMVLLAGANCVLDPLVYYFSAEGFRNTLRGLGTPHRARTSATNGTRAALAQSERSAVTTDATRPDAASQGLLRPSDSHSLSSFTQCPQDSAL

Autotaxin [14] = biological target: T3, Autotaxin; assay: Inhibition of ATX (unknown origin) expressed in human A2058 cells assessed as inhibition of LPC-induced cell invasion at 10 uM after 20 hrs by calcein-AM dye based matrigel-mediated Boyden chamber assay
[15] = biological target: T5, Lysophosphatidic acid receptor 1; assay: Agonist activity at LPA1 receptor (unknown origin) expressed in rat RH7777 cells assessed as increase in intracellular calcium level measured every 3.42 secs for 70 secs by Fura-2-AM dye based fluorescence assay; format: functional, cell-based

Row | remaining at 40 h, 10 µM [1] | inhibition [2] | remaining at 16 h, 10 µM [3] | inhibition [4] | inhibition (Autotaxin [5]) | inhibition (Autotaxin [6]) | IC50 (Autotaxin [7]) | inhibition [8] | inhibition (Autotaxin [9]) | inhibition [10] | IC50 [11] | inhibition [12] | inhibition [13] | inhibition (Autotaxin [14]) | EC50 [15] | SMILES | Activity (B16-F10) | Activity (4T1)
1 | 79.5% | inactive | 79.7% | inactive | Active | inactive | 116 nM |  |  |  |  |  |  |  |  | O=C(Nc1cccc(F)c1)c1cc(S(=O)(=O)N2CCOCC2)c(Cl)cc1Cl |  | 
2 | 102% | inactive | 93.2% | inactive | Active | inactive |  | inactive | Dose-dependent effect | inactive | Not Active | inactive | inactive | Active |  | O=S(=O)(c1cc(C(=S)Nc2cc(F)c(F)c(F)c2)c(Cl)cc1Cl)N1CCOCC1 | Active | Toxic
3 |  |  |  |  |  |  |  |  |  |  |  |  |  |  | 80 nM | CCCCCCCC/C=C\CCCCCCCC(=O)OCC(O)COP(=O)(O)O (stereo not drawn) |  | 
